Data: ChEMBL document CHEMBL4038284, “Synthesis of novel quinoline-based 4,5-dihydro-1H-pyrazoles as potential anticancer, antifungal, antibacterial and antiprotozoal agents” (Eur J Med Chem, 2017)
In brackets after ≈: the same amount, converted by molar mass. Activity calls are given as the source filed them. No cut-off for these calls is given here.

How the values were obtained:
HL-60(TB) = assay: Growth inhibition of human HL-60(TB) cells at 10 uM incubated for 48 hrs by sulforhodamine B assay; format: functional, cell-based
In short: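 NCI 60-line single-dose screen at 10 μM, 48 h. Cells in RPMI-1640 with 5% FBS and 2 mM L-glutamine at 37 °C, 5% CO2. Growth measured by TCA fixation and SRB staining (515 nm), relative to time-zero and untreated control wells.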

RXF 393 = assay: Growth inhibition of human RXF393 cells at 10 uM incubated for 48 hrs by sulforhodamine B assay; format: functional, cell-based
In short: (§1)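 NCI 60-line panel, single 10 μM dose. Cells were grown in RPMI-1640 with 5% FBS and 2 mM L-glutamine and pre-incubated 24 h before compound addition (DMSO stock). Exposure was 48 h at 37 °C, 5% CO2. Cells were fixed with cold TCA (10% final), stained with 0.4% SRB, bound dye dissolved in 10 mM Tris base, A515 read. Growth was taken relative to time-zero and untreated control plates.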

U-251 = assay: Growth inhibition of human U251 cells at 10 uM incubated for 48 hrs by sulforhodamine B assay; format: functional, cell-based
In short: (§2)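 NCI-60 single-dose screen at 10 µM for 48 h. Cells were grown in RPMI-1640 with 5% FBS and 2 mM L-glutamine and preincubated 24 h before compound. Time-zero plates were TCA-fixed at compound addition. After exposure, cells were TCA-fixed, stained with SRB and read at 515 nm. Percentage growth was calculated against time-zero and untreated-control absorbances.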

786-0 = assay: Growth inhibition of human 786-0 cells at 10 uM incubated for 48 hrs by sulforhodamine B assay; format: functional, cell-based
In short: (§3)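 NCI 60-cell-line screen at a single 10 µM dose. Cells in RPMI-1640 with 5% FBS and 2 mM L-glutamine, pre-incubated 24 h, then treated for 48 h at 37 °C. TCA fixation, sulforhodamine B staining, absorbance at 515 nm. Percentage growth calculated against time-zero and untreated controls.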

SF-268 = assay: Growth inhibition of human SF268 cells at 10 uM incubated for 48 hrs by sulforhodamine B assay; format: functional, cell-based; in short: as §1
MDA-MB-468 = assay: Growth inhibition of human MDA-MB-468 cells at 10 uM incubated for 48 hrs by sulforhodamine B assay; format: functional, cell-based; in short: as §1
Klebsiella pneumoniae = assay: Antibacterial activity against ESBL positive Klebsiella pneumoniae ATCC 700603 after 24 hrs by resazurin dye based microdilution assay; format: functional; details: Klebsiella pneumoniae, 700603, 24 h
In short: (§4)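 MIC taken as the lowest concentration giving visible inhibition and/or by resazurin (1 mg/mL). Gentamicin was the control. Run in duplicate, repeated at least three times.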

Cryptococcus neoformans = assay: Growth inhibition of Cryptococcus neoformans ATCC 32264 at 7.8 ug/ml incubated for 48 hrs under dark condition by broth microdilution method relative to control; format: functional; details: ATCC 32264, 48 h, read-out: GI
In short: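 CLSI M27-A3 broth microdilution in RPMI-1640, DMSO ≤1%. Inoculum 1-5 × 10^3 CFU/mL. Incubated 48 h at 30 °C, dark. % inhibition = 100 − (OD405 test − sterility control)/(OD405 growth control − sterility control), with growth and sterility control wells. Triplicate.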

SW-620 = assay: Growth inhibition of human SW620 cells at 10 uM incubated for 48 hrs by sulforhodamine B assay; format: functional, cell-based; in short: as §2
NCI-H322M = assay: Growth inhibition of human NCI-H322M cells at 10 uM incubated for 48 hrs by sulforhodamine B assay; format: functional, cell-based; in short: as §1
OVCAR-8 = assay: Growth inhibition of human OVCAR8 cells at 10 uM incubated for 48 hrs by sulforhodamine B assay; format: functional, cell-based; in short: as §1
Escherichia coli = assay: Antibacterial activity against Escherichia coli ATCC 25922 after 24 hrs by resazurin dye based microdilution assay; format: functional; details: ATCC 25922, 24 h; in short: as §4
SK-MEL-28 = assay: Growth inhibition of human SK-MEL-28 cells at 10 uM incubated for 48 hrs by sulforhodamine B assay; format: functional, cell-based; in short: as §2
UO-31 = assay: Growth inhibition of human UO31 cells at 10 uM incubated for 48 hrs by sulforhodamine B assay; format: functional, cell-based; in short: as §2
HOP-62 = assay: Growth inhibition of human HOP62 cells at 10 uM incubated for 48 hrs by sulforhodamine B assay; format: functional, cell-based; in short: as §3
NCI-H522 = assay: Growth inhibition of human NCI-H522 cells at 10 uM incubated for 48 hrs by sulforhodamine B assay; format: functional, cell-based; in short: as §1
SNB-19 = assay: Growth inhibition of human SNB19 cells at 10 uM incubated for 48 hrs by sulforhodamine B assay; format: functional, cell-based; in short: as §2
SK-OV-3 = assay: Growth inhibition of human SKOV3 cells at 10 uM incubated for 48 hrs by sulforhodamine B assay; format: functional, cell-based; in short: as §2
Candida albicans = assay: Antifungal activity against Candida albicans ATCC 10231 incubated for 48 hrs under dark condition by broth microdilution method; format: functional; details: ATCC 10231, 48 h
In short: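 CLSI M27-A3 broth microdilution in RPMI-1640, DMSO ≤1%, compounds at 250-0.98 µg/mL final. Inoculum 1-5 × 10^3 CFU/mL. Incubated 48 h at 30 °C in a moist dark chamber, read at OD405. MIC80 and MIC50 taken from % inhibition dose-response curves (mean ± SEM, triplicate). Amphotericin B was the positive control.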

A549 = assay: Growth inhibition of human A549/ATCC cells at 10 uM incubated for 48 hrs by sulforhodamine B assay; format: functional, cell-based; in short: as §3
NCI-H226 = assay: Growth inhibition of human NCI-H226 cells at 10 uM incubated for 48 hrs by sulforhodamine B assay; format: functional, cell-based; in short: as §1
T47D = assay: Growth inhibition of human T47D cells at 10 uM incubated for 48 hrs by sulforhodamine B assay; format: functional, cell-based; in short: as §2
U-937 = assay: Cytotoxicity against human U937 cells after 72 hrs by MTT assay; format: cell-based; details: u-937, 72 h
In short: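 Exponentially growing U-937 at 1 × 10^5 cells/mL in RPMI-1640 with 10% FBS were exposed to 200, 50, 12.5 and 3.125 µg/mL for 72 h at 37 °C, 5% CO2. MTT for 3 h, stopped with isopropanol/SDS, formazan read at 570 nm, blank-corrected. LC50 by Probit from % viability against untreated cells. Triplicate, at least two independent experiments.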

PC-3 = assay: Growth inhibition of human PC3 cells at 10 uM incubated for 48 hrs by sulforhodamine B assay; format: functional, cell-based; in short: as §1
COLO 205 = assay: Growth inhibition of human COLO205 cells at 10 uM incubated for 48 hrs by sulforhodamine B assay; format: functional, cell-based; in short: as §3
SNB-75 = assay: Growth inhibition of human SNB75 cells at 10 uM incubated for 48 hrs by sulforhodamine B assay; format: functional, cell-based; in short: as §2
Hs-578T = assay: Growth inhibition of human Hs578T cells at 10 uM incubated for 48 hrs by sulforhodamine B assay; format: functional, cell-based; in short: as §1
SK-MEL-5 = assay: Growth inhibition of human SK-MEL-5 cells at 10 uM incubated for 48 hrs by sulforhodamine B assay; format: functional, cell-based; in short: as §2
UACC-257 = assay: Growth inhibition of human UACC257 cells at 10 uM incubated for 48 hrs by sulforhodamine B assay; format: functional, cell-based; in short: as §2

Structure (SMILES): COc1ccc(C(=O)/C=C/c2cccc(Nc3ccnc4cc(Cl)ccc34)c2)cc1
- growth inhibition (GI) (HL-60(TB)): Active
- growth inhibition (GI) (RXF 393): Active
- growth inhibition (GI) (U-251): Active
- growth inhibition (GI) (786-0): Active
- growth inhibition (GI) (SF-268): Active
- growth inhibition (GI) (MDA-MB-468): Active
- MIC (Klebsiella pneumoniae): > 1000 µg/mL
- inhibition of growth at 7.8 µg/mL (Cryptococcus neoformans): 2.47%
- growth inhibition (GI) (SW-620): Active
- growth inhibition (GI) (NCI-H322M): Active
- growth inhibition (GI) (OVCAR-8): Active
- MIC (Escherichia coli): > 1000 µg/mL
- growth inhibition (GI) (SK-MEL-28): Active
- growth inhibition (GI) (UO-31): Active
- growth inhibition (GI) (HOP-62): Active
- growth inhibition (GI) (NCI-H522): Active
- growth inhibition (GI) (SNB-19): Active
- growth inhibition (GI) (SK-OV-3): Active
- MIC50 (Candida albicans): 250 µg/mL (≈ 603 µM)
- MIC80 (Candida albicans): ≥ 250 µg/mL
- growth inhibition (GI) (A549): Active
- growth inhibition (GI) (NCI-H226): Active
- growth inhibition (GI) (T47D): Active
- LC50 (U-937): 8.1 µg/mL (≈ 19.5 µM)
- growth inhibition (GI) (PC-3): Active
- growth inhibition (GI) (COLO 205): Active
- growth inhibition (GI) (SNB-75): Active
- growth inhibition (GI) (Hs-578T): Active
- growth inhibition (GI) (SK-MEL-5): Active
- growth inhibition (GI) (UACC-257): Active

Structure (SMILES): O=Cc1cccc(Nc2ccnc3cc(Cl)ccc23)c1
- MIC (Klebsiella pneumoniae): > 1000 µg/mL
- inhibition of growth at 7.8 µg/mL (Cryptococcus neoformans): 5.93%
- MIC (Escherichia coli): 62.5 µg/mL (≈ 221 µM)
- MIC50 (Candida albicans): 250 µg/mL (≈ 884 µM)
- MIC80 (Candida albicans): ≥ 250 µg/mL
- LC50 (U-937): 0.6 µg/mL (≈ 2.12 µM)

Structure (SMILES): COc1ccc(C2=NN(C=O)C(c3cccc(Nc4ccnc5cc(Cl)ccc45)c3)C2)cc1 (stereo unspecified)
- growth inhibition (GI) (HL-60(TB)): Active
- growth inhibition (GI) (RXF 393): Active
- growth inhibition (GI) (U-251): Active
- growth inhibition (GI) (786-0): Active
- growth inhibition (GI) (SF-268): Active
- growth inhibition (GI) (MDA-MB-468): Active
- MIC (Klebsiella pneumoniae): > 1000 µg/mL
- inhibition of growth at 7.8 µg/mL (Cryptococcus neoformans): 13.4%
- growth inhibition (GI) (SW-620): Active
- growth inhibition (GI) (NCI-H322M): Active
- growth inhibition (GI) (OVCAR-8): Active
- MIC (Escherichia coli): > 1000 µg/mL
- growth inhibition (GI) (SK-MEL-28): Active
- growth inhibition (GI) (UO-31): Active
- growth inhibition (GI) (HOP-62): Active
- growth inhibition (GI) (NCI-H522): Active
- growth inhibition (GI) (SNB-19): Active
- growth inhibition (GI) (SK-OV-3): Active
- MIC50 (Candida albicans): ≥ 250 µg/mL
- MIC80 (Candida albicans): ≥ 250 µg/mL
- growth inhibition (GI) (A549): Active
- growth inhibition (GI) (NCI-H226): Active
- growth inhibition (GI) (T47D): Active
- LC50 (U-937): 0.3 µg/mL (≈ 0.657 µM)
- growth inhibition (GI) (PC-3): Active
- growth inhibition (GI) (COLO 205): Active
- growth inhibition (GI) (SNB-75): Active
- growth inhibition (GI) (Hs-578T): Active
- growth inhibition (GI) (SK-MEL-5): Active
- growth inhibition (GI) (UACC-257): Active

Structure (SMILES): O=CN1N=C(c2ccc(Cl)cc2)CC1c1cccc(Nc2ccnc3cc(Cl)ccc23)c1 (stereo unspecified)
- growth inhibition (GI) (HL-60(TB)): Active
- growth inhibition (GI) (RXF 393): Active
- growth inhibition (GI) (U-251): Active
- growth inhibition (GI) (786-0): Active
- growth inhibition (GI) (SF-268): Active
- growth inhibition (GI) (MDA-MB-468): Active
- MIC (Klebsiella pneumoniae): > 1000 µg/mL
- inhibition of growth at 7.8 µg/mL (Cryptococcus neoformans): 39.5%
- growth inhibition (GI) (SW-620): Active
- growth inhibition (GI) (NCI-H322M): Active
- growth inhibition (GI) (OVCAR-8): Active
- MIC (Escherichia coli): > 1000 µg/mL
- growth inhibition (GI) (SK-MEL-28): Active
- growth inhibition (GI) (UO-31): Active
- growth inhibition (GI) (HOP-62): Active
- growth inhibition (GI) (NCI-H522): Active
- growth inhibition (GI) (SNB-19): Active
- growth inhibition (GI) (SK-OV-3): Active
- MIC50 (Candida albicans): 250 µg/mL (≈ 542 µM)
- MIC80 (Candida albicans): ≥ 250 µg/mL
- growth inhibition (GI) (A549): Active
- growth inhibition (GI) (NCI-H226): Active
- growth inhibition (GI) (T47D): Active
- LC50 (U-937): 0.6 µg/mL (≈ 1.3 µM)
- growth inhibition (GI) (PC-3): Active
- growth inhibition (GI) (COLO 205): Active
- growth inhibition (GI) (SNB-75): Active
- growth inhibition (GI) (Hs-578T): Active
- growth inhibition (GI) (SK-MEL-5): Active
- growth inhibition (GI) (UACC-257): Active
